Data reported in ChEMBL document CHEMBL3232810, “Synthesis, biological evaluation and 3D-QSAR studies of new chalcone derivatives as inhibitors of human P-glycoprotein” (Bioorg Med Chem, 2014).

Molecular target: ATP-dependent translocase ABCB1 (Homo sapiens, UniProt P08183)
Assay: Inhibition of P-gp-mediated daunorubicin efflux in human CCRF-CEM/VCR1000 cells measured within 1 hr by FACS flow cytometry
Summary of the method: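 CCRF vcr1000 cells kept in RPMI 1640 with 10% FCS and 1000 ng/mL vincristine; vincristine washed out 1 week before use. Cells at 1×10⁶/mL were preloaded with daunorubicin (3 µmol/L final), 30 min, 37 °C. After pelleting they were resuspended in warm medium with inhibitor, eight concentrations (1:3 serial), top 20–200 µM. Aliquots at 0, 60, 120, 180 and 240 s went into ice-cold stop solution (5 µmol/L GPV31 final). Initial efflux rates came from linear regression, and IC50 from a Hill-equation fit of rate versus concentration.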

Sequence of ATP-dependent translocase ABCB1 (P08183 whole entry): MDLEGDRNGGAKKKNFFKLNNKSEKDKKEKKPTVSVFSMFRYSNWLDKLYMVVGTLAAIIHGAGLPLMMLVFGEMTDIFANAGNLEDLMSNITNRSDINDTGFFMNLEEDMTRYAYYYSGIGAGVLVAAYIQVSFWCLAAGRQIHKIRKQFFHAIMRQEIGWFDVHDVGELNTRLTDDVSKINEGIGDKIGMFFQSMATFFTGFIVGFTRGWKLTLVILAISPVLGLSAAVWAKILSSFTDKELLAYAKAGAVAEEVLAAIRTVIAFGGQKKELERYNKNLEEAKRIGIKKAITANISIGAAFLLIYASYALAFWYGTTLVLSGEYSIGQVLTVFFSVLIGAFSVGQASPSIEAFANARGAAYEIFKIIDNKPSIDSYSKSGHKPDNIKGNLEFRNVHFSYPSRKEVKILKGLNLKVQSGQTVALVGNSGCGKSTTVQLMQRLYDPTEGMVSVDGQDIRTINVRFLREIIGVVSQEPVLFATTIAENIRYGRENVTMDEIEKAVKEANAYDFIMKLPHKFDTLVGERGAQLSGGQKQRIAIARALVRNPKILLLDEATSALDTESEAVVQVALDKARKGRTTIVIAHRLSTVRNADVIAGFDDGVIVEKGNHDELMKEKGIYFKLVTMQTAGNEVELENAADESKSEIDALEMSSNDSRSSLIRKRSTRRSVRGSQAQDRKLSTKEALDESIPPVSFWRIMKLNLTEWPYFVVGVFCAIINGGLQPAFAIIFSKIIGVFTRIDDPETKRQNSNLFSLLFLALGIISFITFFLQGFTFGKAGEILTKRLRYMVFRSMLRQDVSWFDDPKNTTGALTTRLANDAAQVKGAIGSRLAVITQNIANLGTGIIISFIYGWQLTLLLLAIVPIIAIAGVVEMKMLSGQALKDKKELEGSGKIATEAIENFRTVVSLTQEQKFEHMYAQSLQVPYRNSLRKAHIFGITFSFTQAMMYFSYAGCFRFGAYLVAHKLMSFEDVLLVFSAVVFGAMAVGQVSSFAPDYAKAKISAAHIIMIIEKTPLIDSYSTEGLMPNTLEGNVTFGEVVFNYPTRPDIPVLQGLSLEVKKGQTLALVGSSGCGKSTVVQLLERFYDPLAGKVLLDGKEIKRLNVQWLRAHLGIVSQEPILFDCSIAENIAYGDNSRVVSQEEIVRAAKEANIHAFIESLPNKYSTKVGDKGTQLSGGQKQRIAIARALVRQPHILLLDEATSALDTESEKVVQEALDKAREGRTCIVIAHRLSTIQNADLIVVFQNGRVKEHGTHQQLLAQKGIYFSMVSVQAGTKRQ

| Structure (SMILES) | IC50 [µM] |
| --- | --- |
| COc1ccc2c(c1)CC/C(=C\C=C\c1cc(OC)c(OC)c(OC)c1)C2=O | 1.74 |
| COc1cc(C(=O)/C=C/c2ccccc2SC)cc(OC)c1OC | 0.65 |
| COc1cc(/C=C/C=C2\Cc3ccc(OC)c(OC)c3C2=O)cc(OC)c1OC | 2.63 |
| COc1cc2c(cc1OC)C(=O)/C(=C/C=C/c1ccc(N(C)C)cc1)C2 | 0.04 |
| COc1cc(C(=O)/C=C/c2cccc(/C=C/C(=O)c3cc(OC)c(OC)c(OC)c3)c2)cc(OC)c1OC | 0.12 |
| COc1ccc2c(c1)CC/C(=C\c1ccc3ccccc3c1)C2=O | 3.55 |
| COc1cc2c(cc1OC)C(=O)/C(=C/C=C/c1cc(OC)c(OC)c(OC)c1)CC2 | 0.14 |
| COc1ccc2c(c1)C/C(=C\C=C\c1ccccc1OC)C2=O | 3.89 |
| COc1cc(C(=O)/C=C/C=C/c2ccccc2SC)cc(OC)c1OC | 0.87 |
| COc1ccc2c(c1)C(=O)/C(=C/C=C/c1cc(OC)c(OC)c(OC)c1)C2 | 1.15 |
| COc1cc(/C=C/C=C/C(=O)c2cccc(C(=O)/C=C/C=C/c3cc(OC)c(OC)c(OC)c3)c2)cc(OC)c1OC | 0.06 |
| COc1ccccc1/C=C/C=C/C(=O)c1cc(OC)c(O)c(OC)c1 | 12 |
| COC(=O)C1=C(O)/C(=C/C=C/c2ccccc2OC)CCC1 | 20.4 |
| COc1cc(/C=C/C=C2\Cc3ccc(OC)c(OC)c3C2=O)ccc1O | 2.33 |
| COc1cc(/C=C/C(=O)c2cccc(C(=O)/C=C/c3cc(OC)c(OC)c(OC)c3)c2)cc(OC)c1OC | 0.14 |
| COc1ccccc1/C=C/C=C/C(=O)c1cc(OC)c(OC)c(OC)c1 | 1.38 |
| COc1ccc(C(=O)/C=C/c2cccc(/C=C/C(=O)c3ccc(OC)c(OC)c3)c2)cc1OC | 0.14 |
| COc1cc(C(=O)/C=C/c2ccc(C(=O)O)cc2)cc(OC)c1OC | 141 |
| COc1cc2c(cc1OC)C(=O)/C(=C/c1ccc(N(C)C)cc1)C2 | 0.13 |
| COc1ccccc1C(=O)/C=C/c1c(C)cc(C)cc1C | 8.51 |
| COc1ccc(C(=O)/C=C/c2ccc(OC)c3ccccc23)cc1OC | 2.75 |
